Published values collected from several papers.
Protocols differ between the studies behind these lines.
Target: Serine/threonine-protein kinase NIM1 (NIM1K, Homo sapiens, UniProt Q8IY84)

For `CC(=O)C1=C(C)N(c2cccc(C(F)(F)F)c2)C(=O)N[C@@H]1c1ccc(C#N)nc1`, the remaining binding was 83.5% (cell-free assay, competition with immobilised ligand; 1 µM).
The remaining binding of `FC(F)(F)Oc1cccc(-c2cnc3ccc(-c4ccncc4)nn23)c1` is reported as 87% (cell-free assay, competition with immobilised ligand; 5 µM).
`COc1ccnn2ncc(-c3ccnc(N(C)C)n3)c12` has a remaining binding of 100% (binding; 1 µM).
With `Cc1nc(C2CCN(C(=O)c3ccc(OC(F)(F)F)cc3N)CC2)c2ncc(N3CCN(C)CC3)cc2n1` the remaining binding was 89% (cell-free assay, competition with immobilised ligand; 1 µM).
The remaining binding of `O=C(NCC1CCOCC1)c1n[nH]cc1NC(=O)c1c(F)cccc1F` is reported as 97% (binding, competition with immobilised ligand; 1 µM).
The remaining binding of `C[C@@H]1CCN(c2nccc(-c3cnn4ncccc34)n2)C1` is reported as 87% (binding; 1 µM).
With `O=C(c1ccc(Nc2ncc(Cl)c(-c3ccc(Cl)s3)n2)cc1)N1CCC(N2CCCC2)CC1` the remaining binding was 6.3% (binding, competition with immobilised ligand; 1 µM).
The remaining binding of `CCN1CCN(Cc2ccc(C(=O)Nc3ccc(C)c(Oc4ccc5c(c4)CC(=O)N5)c3)cc2C(F)(F)F)CC1` is reported as 100% (binding, competition with immobilised ligand; 1 µM).
With `C=CC(=O)N1CCC(C(=O)NCC(=O)N2CCN(c3nc(-c4cnc(N)nc4C(F)F)nc(N4CCOCC4)n3)CC2)CC1` the remaining binding was 100% (binding, competition with immobilised ligand; 1 µM).
`Cc1cnc(Nc2ccc(C(=O)N3CCC(N4CCCC4)CC3)cc2)nc1-c1cc2ccccc2s1` gave a remaining binding of 22% (binding, competition with immobilised ligand; 1 µM).
The remaining binding of `CS(=O)(=O)NCC[C@H](NC(=O)c1cncc2c1cnn2-c1ccc(F)cc1)c1ccnc(S(C)(=O)=O)c1` is reported as 100% (cell-free assay, competition with immobilised ligand; 1 µM).
The remaining binding of `O=C(NCCCN1CCOCC1)c1ccc(Nc2ncc(Cl)c(-c3ccc(Cl)s3)n2)cc1` is reported as 20% (binding, competition with immobilised ligand; 1 µM).
For `COc1cccc(CNC(=O)c2nc3scc(COCc4ccc(C(=O)O)cc4)c3c(=O)[nH]2)c1`, the remaining binding was 100% (cell-free assay, competition with immobilised ligand; 1 µM).
With `Nc1ncc2c(n1)-c1c([nH]c3ccc(C#CC4CC4)cc13)CCCC2` the remaining binding was 61% (binding, competition with immobilised ligand; 1 µM).
`c1cnn2ncc(-c3ccnc(N4CCC45COC5)n3)c2c1` has a remaining binding of 61% (binding; 1 µM).
`COc1cnc(Nc2cccc(S(N)(=O)=O)c2)nc1N1CCN(c2ccccc2)CC1` gave a remaining binding of 71% (binding, competition with immobilised ligand; 1 µM).
The remaining binding of `C[C@@H]1CN(c2cc(-c3nn(C)c4ccc(OC5(C)CC5)cc34)ncn2)C[C@H](C)O1` is reported as 74% (cell-free assay, competition with immobilised ligand; 1 µM).
The remaining binding of `CN(C)c1nccc(-c2cnc3ncccn23)n1` is reported as 67% (binding; 1 µM).
`CO[C@@H](C)c1c(Nc2ccc([C@H](N(C)C(=O)C3CCS(=O)(=O)CC3)C(F)(F)F)cc2)cnc2cc(Cl)nn12` has a remaining binding of 79% (cell-free assay, competition with immobilised ligand; 1 µM).
For `N[C@@H]1CCN(c2nccc(-c3cnn4ncccc34)n2)C1`, the remaining binding was 79% (binding; 1 µM).
The remaining binding of `CS(=O)(=O)c1cc(C2(NC(=O)c3cncc4c3cnn4-c3ccc(F)cc3)CC2)ccn1` is reported as 56% (cell-free assay, competition with immobilised ligand; 1 µM).
With `Cc1cnn2ncc(-c3ccnc(N(C)C)n3)c2c1` the remaining binding was 92% (binding; 1 µM).
